Data: ChEMBL document CHEMBL5724801, “EUbOPEN Chemogenomics Library - Multiplex” (2024)
“And” between values parts separate entries of the source, which are not always exact repeats. Identical values can stand only once.

System: Fibroblast
Assay: Multiplex assay against human fibroblast
Assay type: toxicity, cell-based
How it was run: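 Hoechst33342, BioTracker Green Microtubule Cytoskeleton Dye, MitoTracker Red and Annexin V Alexa Fluor 680 were added to live cells at seeding, and imaging on a CQ1 microscope at 37°C and 5% CO2 followed compound addition. Gating by CellPathfinder machine learning separated cells into Hoechst high-intensity objects or normal cells, then normal cells into healthy, pyknosed or fragmented nuclei, then pyknosed cells into mitotic or apoptotic. Per cents of healthy-nucleus cells are reported for the tubulin, mitochondrial-mass and membrane-permeability phenotypes.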

[1] = 12 h, 1 µM, compound concentration 1 uM
[2] = 12 h, 10 µM, compound concentration 10 uM
[3] = 24 h, 1 µM, compound concentration 1 uM
[4] = 24 h, 10 µM, compound concentration 10 uM
[5] = 48 h, 1 µM, compound concentration 1 uM
[6] = 48 h, 10 µM, compound concentration 10 uM

## FC(F)(F)c1ccccc1-c1cc(C(F)(F)F)c2[nH]c(C3=NOC4(CCCCC4)C3)nc2c1
[1]
  Population Apoptotic (%): 11.43% and 13.33%
  Population Fragmented Nuclei (%): 11.76% and 2.87%
  Population Healthy Nuclei (%): 56.56% and 79.89%
  Population Hoechst High Intensity Objects (%): 0%
  Population Membrane Permeable-Phenotype (%): 8% and 4.32%
  Population Mitochondria Different-Phenotype (%): 4.8% and 10.07%
  Population Mitotic Cells (%): 88.57% and 86.67%
  Population Normal (%): 100%
  Population Pyknosed Nuclei (%): 31.67% and 17.24%
  Population Tubulin-Different-Phenotype (%): 12.8% and 20.14%
  Total Cell Count: 221 and 174
[2]
  Population Apoptotic (%): 7.62% and 14.29%
  Population Fragmented Nuclei (%): 10% and 8.05%
  Population Healthy Nuclei (%): 42.27% and 63.79%
  Population Hoechst High Intensity Objects (%): 0%
  Population Membrane Permeable-Phenotype (%): 12.9% and 5.41%
  Population Mitochondria Different-Phenotype (%): 19.35% and 15.32%
  Population Mitotic Cells (%): 92.38% and 85.71%
  Population Normal (%): 100%
  Population Pyknosed Nuclei (%): 47.73% and 28.16%
  Population Tubulin-Different-Phenotype (%): 30.11% and 51.35%
  Total Cell Count: 220 and 174
[3]
  Population Apoptotic (%): 10.91% and 15.62%
  Population Fragmented Nuclei (%): 8.06% and 4.79%
  Population Healthy Nuclei (%): 69.76% and 78.19%
  Population Hoechst High Intensity Objects (%): 0%
  Population Membrane Permeable-Phenotype (%): 3.47% and 3.4%
  Population Mitochondria Different-Phenotype (%): 7.51% and 4.08%
  Population Mitotic Cells (%): 89.09% and 84.38%
  Population Normal (%): 100%
  Population Pyknosed Nuclei (%): 22.18% and 17.02%
  Population Tubulin-Different-Phenotype (%): 17.92% and 18.37%
  Total Cell Count: 248 and 188
[4]
  Population Apoptotic (%): 13% and 17.86%
  Population Fragmented Nuclei (%): 7.66% and 9.09%
  Population Healthy Nuclei (%): 44.5% and 60.96%
  Population Hoechst High Intensity Objects (%): 0%
  Population Membrane Permeable-Phenotype (%): 7.53% and 4.39%
  Population Mitochondria Different-Phenotype (%): 25.81% and 29.82%
  Population Mitotic Cells (%): 87% and 82.14%
  Population Normal (%): 100%
  Population Pyknosed Nuclei (%): 47.85% and 29.95%
  Population Tubulin-Different-Phenotype (%): 69.89% and 65.79%
  Total Cell Count: 209 and 187
[5]
  Population Apoptotic (%): 20.83% and 16.67%
  Population Fragmented Nuclei (%): 8.37% and 6.59%
  Population Healthy Nuclei (%): 82.51% and 86.81%
  Population Hoechst High Intensity Objects (%): 0%
  Population Membrane Permeable-Phenotype (%): 1.38% and 1.27%
  Population Mitochondria Different-Phenotype (%): 10.14% and 2.53%
  Population Mitotic Cells (%): 79.17% and 83.33%
  Population Normal (%): 100%
  Population Pyknosed Nuclei (%): 9.13% and 6.59%
  Population Tubulin-Different-Phenotype (%): 7.83% and 18.99%
  Total Cell Count: 263 and 182
[6]
  Population Fragmented Nuclei (%): 9.33% and 11.92%
  Population Healthy Nuclei (%): 78.22% and 73.06%
  Population Hoechst High Intensity Objects (%): 0%
  Population Membrane Permeable-Phenotype (%): 0.57% and 4.26%
  Population Mitochondria Different-Phenotype (%): 13.64% and 7.8%
  Population Mitotic Cells (%): 96.43% and 55.17%
  Population Normal (%): 100%
  Population Pyknosed Nuclei (%): 12.44% and 15.03%
  Population Tubulin-Different-Phenotype (%): 38.64% and 60.99%
  Total Cell Count: 225 and 193

## Clc1ccccc1C(c1ccccc1)(c1ccccc1)n1cccn1
[1]
  Population Apoptotic (%): 14.29% and 24%
  Population Healthy Nuclei (%): 59.04% and 80.46%
  Population Hoechst High Intensity Objects (%): 0%
  Population Membrane Permeable-Phenotype (%): 4.08% and 0.71%
  Population Mitochondria Different-Phenotype (%): 5.1% and 12.14%
  Population Mitotic Cells (%): 85.71% and 76%
  Population Normal (%): 100%
  Population Pyknosed Nuclei (%): 25.3% and 14.37%
  Total Cell Count: 166 and 174
[2]
  Population Apoptotic (%): 9.84% and 23.44%
  Population Fragmented Nuclei (%): 9.09% and 6.46%
  Population Healthy Nuclei (%): 63.18% and 69.2%
  Population Hoechst High Intensity Objects (%): 0%
  Population Membrane Permeable-Phenotype (%): 9.35% and 3.85%
  Population Mitochondria Different-Phenotype (%): 14.39% and 16.48%
  Population Mitotic Cells (%): 90.16% and 76.56%
  Population Normal (%): 100%
  Population Pyknosed Nuclei (%): 27.73% and 24.33%
  Population Tubulin-Different-Phenotype (%): 30.22% and 45.6%
  Total Cell Count: 220 and 263
[3]
  Population Fragmented Nuclei (%): 12.05% and 9.29%
  Population Healthy Nuclei (%): 71.08% and 85.25%
  Population Hoechst High Intensity Objects (%): 0%
  Population Membrane Permeable-Phenotype (%): 4.24% and 2.56%
  Population Mitochondria Different-Phenotype (%): 3.39% and 8.97%
  Population Mitotic Cells (%): 96.43% and 60%
  Population Normal (%): 100%
  Population Tubulin-Different-Phenotype (%): 10.17% and 21.15%
  Total Cell Count: 166 and 183
[4]
  Population Apoptotic (%): 13.04% and 31.25%
  Population Healthy Nuclei (%): 67.26% and 79.55%
  Population Hoechst High Intensity Objects (%): 0%
  Population Membrane Permeable-Phenotype (%): 9.87% and 0.95%
  Population Mitochondria Different-Phenotype (%): 7.24% and 10.95%
  Population Mitotic Cells (%): 86.96% and 68.75%
  Population Normal (%): 100%
  Population Pyknosed Nuclei (%): 20.35% and 18.18%
  Population Tubulin-Different-Phenotype (%): 45.39% and 44.29%
  Total Cell Count: 226 and 264
[5]
  Population Apoptotic (%): 40% and 22.22%
  Population Fragmented Nuclei (%): 11.92% and 7.69%
  Population Healthy Nuclei (%): 82.9% and 87.69%
  Population Hoechst High Intensity Objects (%): 0%
  Population Membrane Permeable-Phenotype (%): 0.62% and 0.58%
  Population Mitochondria Different-Phenotype (%): 11.25% and 3.51%
  Population Mitotic Cells (%): 60% and 77.78%
  Population Normal (%): 100%
  Population Pyknosed Nuclei (%): 5.18% and 4.62%
  Total Cell Count: 193 and 195
[6]
  Population Apoptotic (%): 30.77% and 42.86%
  Population Fragmented Nuclei (%): 9.35% and 4.71%
  Population Healthy Nuclei (%): 85.37% and 89.8%
  Population Hoechst High Intensity Objects (%): 0%
  Population Membrane Permeable-Phenotype (%): 1.9% and 3.49%
  Population Mitochondria Different-Phenotype (%): 13.33% and 6.11%
  Population Mitotic Cells (%): 69.23% and 57.14%
  Population Normal (%): 100%
  Population Pyknosed Nuclei (%): 5.28% and 5.49%
  Population Tubulin-Different-Phenotype (%): 14.76% and 36.24%
  Total Cell Count: 246 and 255

## Cl.c1ccc2c(c1)CCC[C@H]2Nc1nc2ccccc2[nH]1
[1]
  Population Apoptotic (%): 11.32% and 10.42%
  Population Fragmented Nuclei (%): 9.36% and 5.1%
  Population Healthy Nuclei (%): 64.53% and 70.41%
  Population Hoechst High Intensity Objects (%): 0%
  Population Membrane Permeable-Phenotype (%): 6.11% and 2.17%
  Population Mitochondria Different-Phenotype (%): 6.87% and 9.42%
  Population Mitotic Cells (%): 88.68% and 89.58%
  Population Normal (%): 100%
  Population Pyknosed Nuclei (%): 26.11% and 24.49%
  Population Tubulin-Different-Phenotype (%): 18.32% and 18.12%
  Total Cell Count: 203 and 196
[2]
  Population Apoptotic (%): 5% and 13.89%
  Population Fragmented Nuclei (%): 8.94% and 7.57%
  Population Healthy Nuclei (%): 46.37% and 72.97%
  Population Hoechst High Intensity Objects (%): 0%
  Population Membrane Permeable-Phenotype (%): 8.43% and 2.96%
  Population Mitochondria Different-Phenotype (%): 10.84% and 15.56%
  Population Mitotic Cells (%): 95% and 86.11%
  Population Normal (%): 100%
  Population Pyknosed Nuclei (%): 44.69% and 19.46%
  Population Tubulin-Different-Phenotype (%): 24.1% and 30.37%
  Total Cell Count: 179 and 185
[3]
  Population Apoptotic (%): 11.36% and 6.25%
  Population Fragmented Nuclei (%): 6.72% and 4.74%
  Population Healthy Nuclei (%): 74.79% and 78.42%
  Population Hoechst High Intensity Objects (%): 0%
  Population Membrane Permeable-Phenotype (%): 4.49% and 2.01%
  Population Mitochondria Different-Phenotype (%): 8.43% and 5.37%
  Population Mitotic Cells (%): 88.64% and 93.75%
  Population Normal (%): 100%
  Population Pyknosed Nuclei (%): 18.49% and 16.84%
  Population Tubulin-Different-Phenotype (%): 17.98% and 10.07%
  Total Cell Count: 238 and 190
[4]
  Population Apoptotic (%): 6.56% and 11.11%
  Population Fragmented Nuclei (%): 8.38% and 10.7%
  Population Healthy Nuclei (%): 57.54% and 74.87%
  Population Hoechst High Intensity Objects (%): 0%
  Population Membrane Permeable-Phenotype (%): 2.91% and 1.43%
  Population Mitochondria Different-Phenotype (%): 13.59% and 7.86%
  Population Mitotic Cells (%): 93.44% and 88.89%
  Population Normal (%): 100%
  Population Pyknosed Nuclei (%): 34.08% and 14.44%
  Population Tubulin-Different-Phenotype (%): 35.92% and 30.71%
  Total Cell Count: 179 and 187
[5]
  Population Apoptotic (%): 7.14% and 20%
  Population Fragmented Nuclei (%): 7.17% and 4.5%
  Population Healthy Nuclei (%): 87.25% and 88%
  Population Hoechst High Intensity Objects (%): 0%
  Population Membrane Permeable-Phenotype (%): 0.91% and 2.27%
  Population Mitochondria Different-Phenotype (%): 9.13% and 3.98%
  Population Mitotic Cells (%): 92.86% and 80%
  Population Normal (%): 100%
  Population Pyknosed Nuclei (%): 5.58% and 7.5%
  Population Tubulin-Different-Phenotype (%): 5.48% and 13.64%
  Total Cell Count: 251 and 200
[6]
  Population Apoptotic (%): 21.05% and 50%
  Population Fragmented Nuclei (%): 12.39% and 11.11%
  Population Healthy Nuclei (%): 78.9% and 84.44%
  Population Hoechst High Intensity Objects (%): 0%
  Population Membrane Permeable-Phenotype (%): 1.74% and 4.21%
  Population Mitochondria Different-Phenotype (%): 6.4% and 3.68%
  Population Mitotic Cells (%): 78.95% and 50%
  Population Normal (%): 100%
  Population Pyknosed Nuclei (%): 8.72% and 4.44%
  Population Tubulin-Different-Phenotype (%): 19.19% and 32.11%
  Total Cell Count: 218 and 225
